Experimental data from ChEMBL document CHEMBL3112542, “Synthesis of triazole-functionalized 2-DOS analogues and their evaluation as A-site binders” (Bioorg Med Chem Lett, 2014).
In brackets after ≈: the same amount, converted by molar mass.

Columns and labels:
[1] = Binding affinity to 2AP-labeled duplex RNA oligonucleotide ribosomal decoding site (unknown origin) by fluorescence spectrophotometry
How it was run: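 Decoding-site RNA model oligonucleotide with 2-aminopurine replacing flexible A1492. Binding followed by enhancement of 2AP fluorescence emission. Values averaged from 3 replicate experiments per compound (10%).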

[2] = Binding affinity to Escherichia coli rRNA A site after 30 mins by luciferase transcription/translation assay
How it was run: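 Coupled bacterial transcription-translation run in E. coli extract. IC50 taken from 2 replicate experiments per compound, each in duplicate (14%).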

Staphylococcus aureus = experiment: Antimicrobial activity against Staphylococcus aureus ATCC 29213 after 18 hrs by microdilution method; type: functional; details: ATCC 29213, 18 h
Pseudomonas aeruginosa = experiment: Antimicrobial activity against Pseudomonas aeruginosa ATCC 27853 after 18 hrs by microdilution method; type: functional; details: ATCC 27853, 18 h
Escherichia coli = experiment: Antimicrobial activity against Escherichia coli ATCC 25922 after 18 hrs by microdilution method; type: functional; details: ATCC 25922, 18 h

EC50 ([1]; read-out: EC50)	IC50 [2]	MIC (Staphylococcus aureus)	MIC (Pseudomonas aeruginosa)	MIC (Escherichia coli)	EC50 [1]	SMILES
53 µM	317 µM	> 565 µg/mL	283 µg/mL (≈ 1250 µM)	283 µg/mL (≈ 1250 µM)	–	N[C@H]1C[C@@H]2[C@H](OCc3cnnn32)[C@@H](O)[C@@H]1O (single isomer, unassigned)
–	66.5 µM	60 µg/mL (≈ 174 µM)	> 1000 µg/mL	> 1000 µg/mL	Not Active	NCC[C@H](O)C(=O)N[C@H]1C[C@@H](n2cc(CO)nn2)[C@H](O)[C@@H](O)[C@@H]1O
–	468 µM	88 µg/mL (≈ 360 µM)	> 700 µg/mL	> 700 µg/mL	Not Active	N[C@H]1C[C@@H](n2cc(CO)nn2)[C@H](O)[C@@H](O)[C@@H]1O

The remaining lines, values behind:

SMILES	EC50 ([1]; read-out: EC50)	IC50 [2]	MIC (Staphylococcus aureus)	MIC (Pseudomonas aeruginosa)	MIC (Escherichia coli)	EC50 [1]
N[C@@H]1C[C@H](NC(=O)NCCO)[C@@H](O)[C@H](OCC(=O)N2CCOCC2)[C@H]1OCc1cn(CCO)nn1	62 µM	22.6 µM	78 µg/mL (≈ 156 µM)	157 µg/mL (≈ 313 µM)	235 µg/mL (≈ 469 µM)	–
NCCCC(=O)N[C@H]1C[C@@H]2[C@H](OCc3cnnn32)[C@@H](O)[C@@H]1O	22.4 µM	55.5 µM	109 µg/mL (≈ 350 µM)	> 870 µg/mL	> 870 µg/mL	–
N[C@@H]1C[C@H](N)[C@@H](O)[C@H](OCc2cn(CCO)nn2)[C@H]1OCC(=O)N1CCCCC1	3 µM	730 µM	129 µg/mL (≈ 313 µM)	> 1000 µg/mL	> 1000 µg/mL	–
NCC[C@H](O)C(=O)N[C@H]1C[C@@H]2[C@H](OCc3cnnn32)[C@@H](O)[C@@H]1O	0.017 µM	104 µM	102 µg/mL (≈ 312 µM)	> 820 µg/mL	> 820 µg/mL	–
NCC[C@H](O)C(=O)N[C@H]1C[C@@H](N)[C@H](O)[C@@H](O)[C@@H]1O	8.7 µM	475 µM	52.5 µg/mL (≈ 199 µM)	> 840 µg/mL	> 840 µg/mL	–
